Assay results from ChEMBL document CHEMBL1125789, “Synthesis and selective class III antiarrhythmic activity of novel N-heteroaralkyl-substituted 1-(aryloxy)-2-propanolamine and related propylamine derivatives” (J Med Chem, 1991).

Columns and labels:
Canis familiaris [1] = assay: Heart beat by the compound in open chest anesthetized dog, after iv administration at a dose of 0.25 mg/kg.; type: functional, Canis lupus familiaris
Procedure, shortened: (§1)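 Hemodynamics (heart rate, mean arterial pressure) recorded in pentobarbital-anesthetized (30 mg/kg iv, 5 mg/kg per h maintenance) open-chest mongrel dogs during the refractoriness study at BCL 300 ms. Readings were taken before and after iv or intraduodenal compound and expressed as change from control.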

Canis familiaris [2] = species on record: Canis familiaris; assay: Maximum rate of rise of the upstroke of transmembrane potential, in canine Purkinje Fibers at a concentration of 0.01 uM at 300 ms (simulating tachycardia); type: functional; settings: Canis lupus familiaris, Purkinje fiber
Procedure, shortened: (§2)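 Isolated canine Purkinje fiber bundles were driven by square-wave pulses 2.0 ms long at 2× threshold and equilibrated ≥1 h to steady state. Each concentration was superfused 45–60 min before recording, and action potentials were sampled at 4–6 sites per fiber in control and after drug, giving Vmax and APD to −60 mV.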

Canis familiaris [3] = species on record: Canis familiaris; assay: Repolarization to reach -60mV, in canine Purkinje Fibers at a concentration of 0.10 uM at 300 ms (simulating tachycardia); type: functional, Canis lupus familiaris, Purkinje fiber; procedure, shortened: as §2
Canis familiaris [4] = species on record: Canis familiaris; assay: Maximum rate of rise of the upstroke of transmembrane potential, in canine Purkinje Fibers at a concentration of 0.03 uM at 300 ms (simulating tachycardia); type: functional; settings: Canis lupus familiaris, Purkinje fiber; procedure, shortened: as §2
Canis familiaris [5] = assay: Ventricular conduction time by the compound in open chest anesthetized dog, after iv administration at a dose of 0.25 mg/kg.; type: functional, Canis lupus familiaris, Heart
Procedure, shortened: (§3)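 Mongrel dogs were anesthetized with sodium pentobarbital (30 mg/kg iv, then 5 mg/kg per h), the chest opened, and the heart paced at BCL 300 ms. Compound was given iv or intraduodenally. Ventricular conduction time was taken as the interval between electrograms at the proximal and distal sites of the recording electrode array. 2-5 dogs per dose.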

Canis familiaris [6] = species on record: Canis familiaris; assay: Maximum rate of rise of the upstroke of transmembrane potential, in canine Purkinje Fibers at a concentration of 0.03 uM at 1000 ms (simulating normal heart rate); type: functional; settings: Canis lupus familiaris, Purkinje fiber; procedure, shortened: as §2
Canis familiaris [7] = species on record: Canis familiaris; assay: repolarization to reach -60mV, in canine Purkinje Fibers at a concentration of 0.03 uM at 1000 ms (simulating normal heart rate); type: functional, Canis lupus familiaris, Purkinje fiber
Procedure, shortened: (§4)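 Purkinje fiber bundles were stimulated with square-wave current pulses of 2.0 ms at twice threshold and equilibrated for at least 1 h, or until action potential parameters were steady. Each concentration was superfused for 45-60 min to reach steady state. Action potentials were recorded at four to six sites per fiber, under control and after drug.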

Canis familiaris [8] = assay: Ventricular effective refractory period by the compound in open chest anesthetized dog, after iv administration at a dose of 0.50 mg/kg.; type: functional, Canis lupus familiaris, Heart; settings: dose 0.5 mg/kg
Canis familiaris [9] = species on record: Canis familiaris; assay: Maximum rate of rise of the upstroke of transmembrane potential, in canine Purkinje Fibers at a concentration of 0.10 uM at 1000 ms (simulating normal heart rate); type: functional; settings: Canis lupus familiaris, Purkinje fiber; procedure, shortened: as §2
Canis familiaris [10] = species on record: Canis familiaris; assay: Maximum rate of rise of the upstroke of transmembrane potential, in canine Purkinje Fibers at a concentration of 0.10 uM at 300 ms (simulating tachycardia); type: functional; settings: Canis lupus familiaris, Purkinje fiber; procedure, shortened: as §2
Canis familiaris [11] = assay: Mean arterial pressure by the compound in open chest anesthetized dog, after iv administration at a dose of 0.25 mg/kg.; type: functional, Canis lupus familiaris, Artery; procedure, shortened: as §1
Canis familiaris [12] = assay: Atrial effective refractory period by the compound in open chest anesthetized dog, after iv administration at a dose of 0.25 mg/kg.; type: functional, Canis lupus familiaris, Cardiac atrium
Procedure, shortened: (§5)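 Open-chest mongrel dogs under sodium pentobarbital anesthesia (30 mg/kg iv plus 5 mg/kg per h), paced at basic cycle length 300 ms. Atrial effective refractory period was determined by electrical stimulation before and after iv or intraduodenal compound and reported as change from control.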

Canis familiaris [13] = species on record: Canis familiaris; assay: repolarization to reach -60mV, in canine Purkinje Fibers at a concentration of 0.01 uM at 1000 ms (simulating normal heart rate); type: functional, Canis lupus familiaris, Purkinje fiber; procedure, shortened: as §4
Canis familiaris [14] = assay: Mean arterial pressure by the compound in open chest anesthetized dog, after iv administration at a dose of 0.50 mg/kg.; type: functional, Canis lupus familiaris, Artery; settings: dose 0.5 mg/kg; procedure, shortened: as §1
Canis familiaris [15] = assay: Mean arterial pressure by the compound in open chest anesthetized dog, after iv administration at a dose of 0.05 mg/kg.; type: functional, Canis lupus familiaris, Artery; procedure, shortened: as §1
Canis familiaris [16] = assay: Heart beat by the compound in open chest anesthetized dog, after iv administration at a dose of 0.50 mg/kg.; type: functional, Canis lupus familiaris; settings: dose 0.5 mg/kg; procedure, shortened: as §1
Canis familiaris [17] = assay: Atrial conduction time by the compound in open chest anesthetized dog, after iv administration at a dose of 0.50 mg/kg.; type: functional, Canis lupus familiaris, Cardiac atrium; settings: dose 0.5 mg/kg
Procedure, shortened: (§6)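 Mongrel dogs anesthetized with sodium pentobarbital (30 mg/kg iv, then 5 mg/kg per h), chest opened, paced at BCL 300 ms. Atrial conduction time was taken as the interval between electrograms recorded at the proximal and distal sites of the atrial recording electrode array, before and after iv or intraduodenal dosing. Values are changes from control.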

Canis familiaris [18] = assay: Ventricular effective refractory period by the compound in open chest anesthetized dog, after iv administration at a dose of 0.25 mg/kg.; type: functional, Canis lupus familiaris, Heart
Canis familiaris [19] = assay: Heart beat by the compound in open chest anesthetized dog, after iv administration at a dose of 0.05 mg/kg.; type: functional, Canis lupus familiaris; procedure, shortened: as §1
Canis familiaris [20] = assay: Atrial effective refractory period by the compound in open chest anesthetized dog, after iv administration at a dose of 0.05 mg/kg.; type: functional, Canis lupus familiaris, Cardiac atrium; procedure, shortened: as §5
Canis familiaris [21] = assay: Ventricular conduction time by the compound in open chest anesthetized dog, after iv administration at a dose of 0.05 mg/kg.; type: functional, Canis lupus familiaris, Heart; procedure, shortened: as §3
Canis familiaris [22] = assay: Atrial effective refractory period by the compound in open chest anesthetized dog, after iv administration at a dose of 0.50 mg/kg.; type: functional, Canis lupus familiaris, Cardiac atrium; settings: dose 0.5 mg/kg; procedure, shortened: as §5
Canis familiaris [23] = species on record: Canis familiaris; assay: repolarization to reach -60mV, in canine Purkinje Fibers at a concentration of 0.10 uM at 1000 ms (simulating normal heart rate); type: functional, Canis lupus familiaris, Purkinje fiber; procedure, shortened: as §4
Canis familiaris [24] = species on record: Canis familiaris; assay: Repolarization to reach -60mV, in canine Purkinje Fibers at a concentration of 0.01 uM at 300 ms (simulating tachycardia); type: functional, Canis lupus familiaris, Purkinje fiber; procedure, shortened: as §2
Canis familiaris [25] = assay: Atrial conduction time by the compound in open chest anesthetized dog, after iv administration at a dose of 0.05 mg/kg.; type: functional, Canis lupus familiaris, Cardiac atrium; procedure, shortened: as §6
Canis familiaris [26] = species on record: Canis familiaris; assay: Maximum rate of rise of the upstroke of transmembrane potential, in canine Purkinje Fibers at a concentration of 0.01 uM at 1000 ms (simulating normal heart rate); type: functional; settings: Canis lupus familiaris, Purkinje fiber; procedure, shortened: as §2
Canis familiaris [27] = assay: Ventricular conduction time by the compound in open chest anesthetized dog, after iv administration at a dose of 0.50 mg/kg.; type: functional, Canis lupus familiaris, Heart; settings: dose 0.5 mg/kg; procedure, shortened: as §3
Canis familiaris [28] = assay: Ventricular effective refractory period by the compound in open chest anesthetized dog, after iv administration at a dose of 0.05 mg/kg.; type: functional, Canis lupus familiaris, Heart
Canis familiaris [29] = assay: Atrial conduction time by the compound in open chest anesthetized dog, after iv administration at a dose of 0.25 mg/kg.; type: functional, Canis lupus familiaris, Cardiac atrium; procedure, shortened: as §6

`CN(CCOc1ccc(NS(C)(=O)=O)cc1)CCc1ccc(NS(C)(=O)=O)cc1` [DOFETILIDE] showed an HR (Canis familiaris [1]) of -21, a Vmax (Canis familiaris [2]) of 4 and an APD (Canis familiaris [3]) of 29%. It also gave a Vmax (Canis familiaris [4]) of 7, a VCT (Canis familiaris [5]) of -5 and a Vmax (Canis familiaris [6]) of 2. It also gave an APD (Canis familiaris [7]) of 67%, a VERP (Canis familiaris [8]) of 27 and a Vmax (Canis familiaris [9]) of 5. For the same molecule, the Vmax (Canis familiaris [10]) was 5, the MBP (Canis familiaris [11]) was 1 and the AERP (Canis familiaris [12]) was 60. For the same molecule, the APD (Canis familiaris [13]) was 37%, the MBP (Canis familiaris [14]) was -2 and the MBP (Canis familiaris [15]) was 1. It also gave an HR (Canis familiaris [16]) of -24, an ACT (Canis familiaris [17]) of -9 and a VERP (Canis familiaris [18]) of 25. The HR (Canis familiaris [19]) was -14, the AERP (Canis familiaris [20]) was 46 and the VCT (Canis familiaris [21]) was -4. For the same molecule, the AERP (Canis familiaris [22]) was 65, the APD (Canis familiaris [23]) was 85% and the APD (Canis familiaris [24]) was 22%. It also gave an ACT (Canis familiaris [25]) of -4, a Vmax (Canis familiaris [26]) of 4 and a VCT (Canis familiaris [27]) of -4. The VERP (Canis familiaris [28]) was 23 and the ACT (Canis familiaris [29]) was -6.
